Screening results (PubChem)
PAX8 reporter: inhibitors of PAX8 transcriptional activity in RMG-I cells. RMG-I TPO-luciferase reporter, SteadyGlo, 24 h. inhibition, % at 12.6 µM. AID 652154. 360,000 compounds, 1.2% hits;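 active means mean replicate inhibition at least 60% with every replicate also reaching 60%; inconclusive means only one of the two criteria is met; inactive means mean below 60% and not all replicates reaching 60%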;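 further: luciferase light reporting Pax8 driven TPO promoter activity; plate controls were median of neutral control wells for no effect and mitoxantrone controls for full effect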
PGC1a acetyl inh: PGC1a acetylation modulation, inhibitor mode; AID 651687; U2OS PGC1a acetylation, AlphaScreen anti-acetyl-lysine; with virally co-expressed GCN5 acetyltransferase; 350,000 compounds, 0.17% hits; inhibition, % at 15.6 µM;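 active means every replicate shows inhibition of at least 40%; inconclusive means mean inhibition at least 40% but some replicate below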;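 further: 0% = neutral control wells and 100% = positive control wells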
AF4-AF9 inh: inhibitors of human MLL-AF4/AF9 interaction | inhibition, % at 10 µM | AlphaScreen, biotin-AF4 peptide binding to FLAG-AF9 | AID 651704 | 350,000 compounds, 0.47% hits;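 active means every replicate reaching a set inhibition limit, whatever the replicate mean, cut at about 25% in these data; inconclusive means mean inhibition reaches that limit but some replicates miss it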;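 further: 0% = plate neutral control median and 100% = total signal loss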
Target sequence (P42568 whole entry, looked up): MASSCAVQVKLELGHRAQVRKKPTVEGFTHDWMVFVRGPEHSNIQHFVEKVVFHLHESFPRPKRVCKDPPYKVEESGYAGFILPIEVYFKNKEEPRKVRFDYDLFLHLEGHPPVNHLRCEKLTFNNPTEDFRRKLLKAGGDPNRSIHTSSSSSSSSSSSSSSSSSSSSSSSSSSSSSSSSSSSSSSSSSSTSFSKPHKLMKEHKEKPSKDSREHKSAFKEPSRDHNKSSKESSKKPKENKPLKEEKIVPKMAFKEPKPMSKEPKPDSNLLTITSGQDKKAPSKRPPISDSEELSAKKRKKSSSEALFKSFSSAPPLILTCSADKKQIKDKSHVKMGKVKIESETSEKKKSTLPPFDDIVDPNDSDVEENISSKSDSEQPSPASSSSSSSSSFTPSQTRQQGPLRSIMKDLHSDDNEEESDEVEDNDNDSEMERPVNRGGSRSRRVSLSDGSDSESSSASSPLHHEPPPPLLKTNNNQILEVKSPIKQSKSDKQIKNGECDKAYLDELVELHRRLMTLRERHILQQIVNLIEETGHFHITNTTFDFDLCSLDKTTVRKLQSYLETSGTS
XiGFP reactiv: activators of X-chromosome reactivation in mouse fibroblasts. AID 743238. XiGFP mouse fibroblasts, % GFP-positive cells imaging, 3 d; cells co-treated with 5-aza-dC sensitizer; scaled so ellipticine positive control = 100%. 360,000 compounds, 0.055% hits. activation, % at 7.58 µM;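 active means mean normalized replicate activation at least 10% and every replicate at or above 10%; inconclusive means only one of the two criteria met; inactive means mean below 10% and not all replicates reach 10%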;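 further: 0% = median of on-plate neutral control wells and 100% = ellipticine 6 µM median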
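Material: XiGFP fibroblasts, SV40-immortalized; Buffer or medium: DMEM containing 5-aza-dC; Compound dosing: single point; Times: 3 days compound exposure.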
INS-1E GSIS act: primary screen for activators of insulin secretion dependent on glucose, INS-1E cells, GLuc reporter luminescence. INS-1E GLuc reporter insulin secretion, 2-3 h. activation, % at 16.6 µM. AID 743287. 370,000 compounds, 0.61% hits;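 active means lowest replicate activation of at least 40%, so every replicate reaches that level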;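 further: 0% = median of neutral control wells and 100% = median of IBMX positive control wells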
EWS-Fli block: EWS/Fli transcriptional activity inhibition; inhibition, % at 12.6 µM; A673 NR0B1-luciferase reporter, viability-normalised; 350,000 compounds, 0.67% hits;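 active means mean inhibition of at least 50% after viability correction, with every replicate also passing that limit; inconclusive means mean reaches 50% but only one of two replicates passes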;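 further: firefly luciferase signal divided by Alamar Blue viability fluorescence both relative to DMSO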
An asterisk follows results filed as active; ? = inconclusive; / = not tested or not shown. Hits are enriched below; roughly 2.1% of the tested compounds scored in any of these assays.

SMILES | PAX8 reporter | PGC1a acetyl inh | AF4-AF9 inh | XiGFP reactiv | INS-1E GSIS act | EWS-Fli block
c1ccc2c[n+](CCCCCCCCCC[n+]3ccc4ccccc4c3)ccc2c1 | 81* | / | -2 | 0 | -22 | 20
COC(=O)C(Cc1ccc(N(CCCl)CCCl)cc1)N=Cc1ccccc1O (stereo not given) | 97* | / | 1 | 0 | -33 | 67*
C[C@@H]1C[C@@H]([C@H](O)CC2CC(=O)NC(=O)C2)C(=O)[C@@H](C)C1 | / | 73* | / | / | -36 | 42
CCC(C)C1NC(=O)C(NC(=O)C(CC(C)C)N(C)C(=O)C2CCCN2C(=O)C(C)O)C(C)OC(=O)C(Cc2ccc(OC)cc2)N(C)C(=O)C2CCCN2C(=O)C(CC(C)C)NC(=O)[C@H](C)C(=O)[C@H](C(C)C)OC(=O)CC1O (stereo not given in full) | 95* | 33 | 0 | 0 | -19 | 72*
CCCCCCC[n+]1ccc(-c2cc[n+](CCCCCCC)cc2)cc1 | 86* | / | 1 | 1 | 6 | 3
COC(=O)[C@@H]1[C@@H](CO)[C@@H]2Cn3c(ccc(-c4ccncc4)c3=O)[C@H]1N2S(=O)(=O)c1ccccc1C | 2 | / | -24 | 0 | 27 | 1
CC(C)c1cc(Br)c(NC(=O)Nc2cccnc2)c(Br)c1 | -27 | 1 | 0 | 0 | 115* | 19
CCOC(=O)[C@@]1(C#N)[C@@H]2C=CC(C(N)=O)=CN2[C@@H](C(N)=O)[C@@H]1c1cccc(Cl)c1 | -5 | 10 | / | / | / | /
O=C(Cc1ccccc1)N1CC2(C1)[C@H](c1ccccc1)[C@H](CO)N2Cc1cccc(F)c1 | 17 | -17 | 2 | 0 | -31 | 8
CC(C)[N+](C)(CCC(C(N)=O)(c1ccccc1)c1ccccc1)C(C)C | 13 | -7 | 0 | 0 | 48* | -6
Cc1[nH]c2ccccc2c1C1=CCNCC1 | / | 5 | 38* | / | -10 | -2
CCN(CC)c1ccc(/C=C2\C(=O)NC(=S)N(C)C2=O)o1 | -157 | 3 | -2 | 0 | / | -126
COC(=O)C(O)(c1ccc(NC(=S)NC(=O)c2ccc(Cl)cc2Cl)cc1)C(F)(F)F (stereo not given) | 84* | / | 7 | 0 | -14 | -5
COC(=O)C1=C(c2ccc(OCc3ccccc3)cc2)C[C@@H]2CC[C@H]1N2C(=O)NCCCCc1ccccc1 | 62* | 6 | -2 | 0 | -5 | 11
Nc1ncnc2c1ccn2[C@@H]1O[C@H](CO)[C@@H](O)[C@H]1O | / | -110 | -3 | / | -26 | 56*
COc1cc2c(cc1O)C[C@H]1NCCc3cc4c(c-2c31)OCO4 | 86* | 23 | 12 | 0 | 18 | 20
CCCN1[C@@H]2Cn3c(ccc(-c4cccc(OC)c4)c3=O)[C@H]1[C@@H](C(=O)OC)[C@@H]2CO | / | 9 | -18 | 0 | 10 | 4
Fc1ccc(CN2CC3NC(C2)C3c2ccc(Br)cc2)cc1 (stereo not given) | / | / | / | 0 | 10 | /
Cc1cccc(C)c1-n1nnnc1C(CCc1ccccc1)N1CCC(n2c(=O)[nH]c3ccccc32)CC1 (stereo not given) | -18 | -11 | -5 | 0 | -12 | 37
CCOc1cccc(CNCCc2c(C)[nH]c3ccc(OC(F)(F)F)cc23)c1O | 9 | / | 40* | 1 | -50 | 47
Cc1cccc(N=C2c3cc([N+](=O)[O-])ccc3-c3c2cc([N+](=O)[O-])cc3[N+](=O)[O-])c1 | 66* | -5 | -3 | 0 | -41 | 31
C[n+]1ccc(-c2cc[n+](C)cc2)cc1 | 0 | -20 | -4 | 0 | 4 | 5
COC(COC(N)=O)C1=C(N2CC2)C(=O)C(C)=C(N2CC2)C1=O (stereo not given) | 12 | -4 | -3 | 0 | 9 | -2
C[C@@H]1CN([C@@H](C)CO)C(=O)CCCn2cc(nn2)CO[C@@H]1CN(C)C(=O)Oc1ccc2ccccc2c1 | / | -2 | 2 | 0 | 5 | -5
CCC(C)C(NC(=O)CCCNC(=O)CCC(=O)OC1O[C@H]2OC3(C)CC[C@H]4[C@H](C)CCC(C1C)C24OO3)C(=O)O (stereo not given in full) | 74* | / | -11 | 0 | 5 | 34
SMILES | PAX8 reporter | PGC1a acetyl inh | AF4-AF9 inh | XiGFP reactiv | INS-1E GSIS act | EWS-Fli block
COc1ccc(-n2nnnc2C(CCc2ccccc2)N2CCC(n3c(=O)[nH]c4ccccc43)CC2)cc1 (stereo not given) | 104* | 55* | 0 | 0 | -30 | 4
CC=Cc1ccc2n(c1=O)C[C@H]1[C@H](CO)[C@@H](C(=O)OC)[C@@H]2N1C(=O)CC (mixture of isomers) | / | / | 0 | 0 | 29 | -5
Cc1nn(Cc2ccc(Cl)cc2Cl)c(Cl)c1C(=O)O | -11 | / | -2 | 0 | 13 | -4
CCOC(=O)[C@]1(C#N)[C@@H]2C=CC(C(N)=O)=CN2[C@@H](C(N)=O)[C@@H]1c1ccc(F)cc1 | -8 | 88* | -2 | 0 | 0 | -5
COc1cc2c(cc1OC)-c1c3c(cc4c1[C@@H](C2)N(C)CC4)OCO3 | -15 | 22 | 20 | 0 | 3 | 2
COC(=O)[C@@H]1[C@@H](CO)[C@@H]2Cn3c(ccc(-c4ccccc4)c3=O)[C@H]1N2CC1CCCC1 | / | 3 | 0 | 0 | -9 | -2
Cc1[nH]c2ccc(OC(F)(F)F)cc2c1CCNCc1cccc([N+](=O)[O-])c1 | 25 | / | ? | 0 | -19 | 13
CCOP(=O)(CCP(=O)(OCC)OCC)OCC.C[CH2][Sn]([Cl])([Cl])[CH2]C | 93* | -5 | 4 | 1 | 21 | 45
C/C=C/c1ccc(C2[C@H]3CNC[C@@H]2N3Cc2ccccn2)cc1 (stereo not given in full) | 13 | 3 | / | 0 | 4 | -14
CCOP(=O)(OCC)OCC | / | 0 | / | / | 4 | -3
COC(=O)C[C@@H]1CC[C@H]2NC[C@H](O)COC[C@@H]2O1 | -8 | -4 | -3 | 0 | 1 | 0
COP(=O)(NC(=O)C(Cl)(Cl)Cl)OC | -13 | -4 | 27* | 0 | 11 | -5
C1=C(c2c[nH]c3ccccc23)CCN(Cc2ccccc2)C1 | 64* | / | 6 | -1 | 11 | 26
O=C(c1cccc2ccccc12)C1CCCN(Cc2ccon2)C1 (stereo not given) | 16 | -2 | -5 | 27* | 40* | 7
O=C(Cc1ccccn1)N1CCCCN2[C@H](CO)[C@@H](c3ccc(-c4ccccc4)cc3)[C@@H]2C1 | -9 | 9 | -8 | 0 | -3 | -8
O=C(Cc1cccnc1)N1CCCCN2[C@H](CO)[C@@H](c3ccc(C#CC4CCCC4)cc3)[C@H]2C1 | 1 | 12 | 4 | 0 | 13 | 0
COC(=O)[C@@H]1[C@@H](CO)[C@@H]2Cn3c(ccc(/C=C/c4ccccc4)c3=O)[C@H]1N2CC1CCCC1 | 29 | 0 | -45 | 0 | -7 | 3
CC1=C(N2CC2)C(=O)C(CO)=C(N2CC2)C1=O | 118* | 41 | 1 | 0 | 6 | 28
C[C@@H]1CN([C@H](C)CO)C(=O)c2c(c3ccccc3n2C)-c2ccccc2CO[C@H]1CN(C)C(=O)Oc1ccccc1 | -7 | -19 | 3 | 0 | -15 | /
